From ChEMBL document CHEMBL1134409, “Design, synthesis, and discovery of a novel CCR1 antagonist” (J Med Chem, 2001)

How the values were obtained:
[1] = target: T1, C-C chemokine receptor type 1 (Mus musculus, UniProt P51675); test: Inhibitory activity against [125I]-MIP-1 alpha binding to mouse CCR1 receptors.
T1 sequence (P51675 whole entry): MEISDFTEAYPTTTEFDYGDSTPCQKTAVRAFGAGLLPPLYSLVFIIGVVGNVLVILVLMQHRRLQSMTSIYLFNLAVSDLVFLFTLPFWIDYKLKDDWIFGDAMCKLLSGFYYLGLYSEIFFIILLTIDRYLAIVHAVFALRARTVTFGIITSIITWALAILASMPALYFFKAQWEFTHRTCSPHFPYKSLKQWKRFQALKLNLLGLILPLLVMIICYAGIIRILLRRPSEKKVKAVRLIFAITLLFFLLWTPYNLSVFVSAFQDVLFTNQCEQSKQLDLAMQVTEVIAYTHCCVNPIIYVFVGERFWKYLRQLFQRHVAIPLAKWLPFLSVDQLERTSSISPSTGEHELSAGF
Outline: (§1)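 Whole-cell binding. CHO cells transfected with the CCR receptor were detached with PBS(-) containing 2 mM EDTA and resuspended in Krebs-Ringer phosphate buffer with 0.1% BSA and 0.1% glucose. 1 × 10^5 cells were incubated with 50 pM 125I-chemokine plus antagonist for 1 h at 37 °C to reach equilibrium. Nonspecific binding was taken with 100 nM unlabeled chemokine. Ice-cold buffer was then added.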

[2] = target: T2, C-C chemokine receptor type 1 (Homo sapiens, UniProt P32246); test: Inhibitory activity against [125I]-MIP-1 alpha binding to human CCR1 receptors.; outline: as §1
T2 sequence (P32246 whole entry): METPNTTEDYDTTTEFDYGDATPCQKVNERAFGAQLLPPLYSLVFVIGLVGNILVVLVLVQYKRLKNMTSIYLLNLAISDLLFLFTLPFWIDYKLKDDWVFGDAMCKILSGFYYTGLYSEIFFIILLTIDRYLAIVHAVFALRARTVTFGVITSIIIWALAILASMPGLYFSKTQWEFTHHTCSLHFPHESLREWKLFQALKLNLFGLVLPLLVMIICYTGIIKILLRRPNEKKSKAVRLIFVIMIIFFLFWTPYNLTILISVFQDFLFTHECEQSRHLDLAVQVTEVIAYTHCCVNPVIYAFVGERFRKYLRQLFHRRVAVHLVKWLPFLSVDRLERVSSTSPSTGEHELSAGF

| SMILES | IC50 [1] [nM] | IC50 [2] [nM] |
| --- | --- | --- |
| CC[N+]1(CC2CCCCCCC2)CCC(NC(=O)C2c3ccccc3Oc3ccccc32)CC1 (configuration not stated) | 660 |  |
| O=C(NC1CCN(CC2CCCCCCCCC2)CC1)C1c2ccccc2Oc2ccccc21 | > 10000 | 800 |
| O=C(NC1CCN(CC2CCCCCCC2)CC1)C(c1ccccc1)c1ccccc1 | > 10000 | 1100 |
| O=C(NC1CCN(CC2CCCCCCC2)CC1)c1c2ccccc2cc2ccccc12 | > 10000 | > 10000 |
| O=C(NC1CCN(Cc2ccccc2)CC1)C1c2ccccc2Oc2ccccc21 | > 10000 | > 10000 |
| C[N+]1(CC2CCCCCCC2)CCC(NC(=O)c2c3ccccc3cc3ccccc23)CC1 (configuration not stated) | > 10000 | 1800 |
| CC[N+]1(C/C2=C/CCCCCC2)CCC(NC(=O)C2c3cc(Br)ccc3Oc3ccc(Br)cc32)CC1 (configuration not stated) | 12 | 1.9 |
| C[N+]1(C/C2=C/CCCCCC2)CCC(NC(=O)C2c3ccccc3Oc3ccccc32)CC1 (configuration not stated) | 350 | 2.5 |
| O=C(NC1CCN(CC2CCCCCCC2)CC1)C1c2cc(Br)ccc2Oc2ccc(Br)cc21 | > 10000 | 5100 |
| CCCC[N+]1(CC2CCCCCCC2)CCC(NC(=O)C2c3ccccc3Oc3ccccc32)CC1 (configuration not stated) | 380 | 5 |
| O=C(NC1CCN(Cc2ccc3ccccc3c2)CC1)C1c2ccccc2Oc2ccccc21 | > 10000 | > 10000 |
| CCC[N+]1(C/C2=C/CCCCCC2)CCC(NC(=O)C2c3ccccc3Oc3ccccc32)CC1 (configuration not stated) | 270 | 2.8 |
| O=C(NC1CCN(CC2CCCCCCC2)CC1)C1c2ccccc2Oc2ccccc21 | > 10000 | 140 |
| C=CC[N+]1(CC2CCCCCCC2)CCC(NC(=O)C2c3ccccc3Oc3ccccc32)CC1 (configuration not stated) | 670 | 9.7 |
| O=C(NC1CCN(CC2CCCCCCC2)CC1)C(O)(c1ccccc1)c1ccccc1 | > 10000 | 1600 |
| C[N+]1(CC2CCCCCCC2)CCC(NC(=O)C2c3cc(Br)ccc3Oc3ccc(Br)cc32)CC1 (configuration not stated) | 240 |  |
| O=C(NC1CCN(C/C2=C/CCCCCC2)CC1)C1c2ccccc2Oc2ccccc21 | 590 | 51 |
